Assays:
[1] = AUC in BALB/c mouse at 50 mg/kg, po; format: ADME, organism-based; set-up: dose 50 mg/kg, route oral; conditions: plasma
In short: (§1)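 Three female BALB/c mice (lines for mice, 8–10 weeks) or three female Sprague-Dawley rats (10–12 weeks) per group; 50 mg/kg oral gavage in 3% EtOH-7% Tween 80-90% normal saline. Plasma sampled at set times (tail bleed in mice, saphenous vein in rats), extracted with acetonitrile plus internal standard, quantified by LC/MS; AUC as mean of three animals.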

[2] = AUC in Sprague-Dawley rat at 2 mg/kg, iv; format: ADME, organism-based; set-up: dose 2 mg/kg, route intravenous; conditions: plasma
In short: (§2)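 Three female Sprague-Dawley rats per group (10–12 weeks), jugular-vein catheterized; 2 mg/kg in 3% EtOH-7% Tween 80-90% normal saline given through the catheter. Plasma drawn from the catheter at set times, acetonitrile extraction with internal standard, LC/MS quantification.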

[3] = Inhibition of Plasmodium falciparum protein farnesyltransferase by SPA method
[4] = Metabolic stability in rat liver microsomes; format: ADME, Microsome
In short: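 Pooled female liver microsomes at 0.5 mg/ml in 0.1 M potassium phosphate pH 7.4, 3 mM MgCl2, 1 mM EDTA, with NADPH regenerating system (1 mM NADP+, 5 mM glucose-6-phosphate, 1 U/ml G6PDH). Preincubated 10 min at 37°C, then compound added to 1 μM final. Time points quenched with 3 volumes acetonitrile plus internal standard; parent quantified by LC/MS; half-life reported.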

[5] = Cmax in Sprague-Dawley rat at 50 mg/kg, po; format: ADME, organism-based; set-up: dose 50 mg/kg, route oral; conditions: in vivo
In short: (§3)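 50 mg/kg by oral gavage in 3% EtOH-7% Tween 80-90% normal saline to groups of three females (BALB/c mice, 8–10 weeks, tail bleed; Sprague-Dawley rats, 10–12 weeks, saphenous vein). Plasma extracted with acetonitrile/internal standard, LC/MS; means of three animals. Oral elimination half-life depends on absorption rate as well as elimination.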

[6] = Permeability from apical to basolateral side in human Caco-2 cells; format: ADME, cell-based; conditions: read-out: permeability
Plasmodium falciparum [7] = assay: Antiplasmodial activity against chloroquine-sensitive Plasmodium falciparum 3D7 by [3H]hypoxanthine uptake; format: functional; conditions: read-out: ED50 (the source's name)
In short: (§4)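 Asynchronous cultures at 0.5% parasitemia and 0.5% hematocrit in RPMI 1640 with 20% heat-inactivated human A+ plasma, exposed to serially diluted inhibitor (top final 5 μM, from DMSO stock) under 5% CO2/5% O2/90% N2 at 37°C for 48 h. [3H]hypoxanthine was then added for 24 h and harvested counts were background-subtracted against DMSO-only controls. ED50 came from linear regression, as the mean of duplicates.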

Plasmodium falciparum [8] = assay: Antiplasmodial activity against chloroquine-resistant Plasmodium falciparum K1 by [3H]hypoxanthine uptake; format: functional; conditions: read-out: ED50 (the source's name); in short: as §4
[9] = Elimination half life in Sprague-Dawley rat at 50 mg/kg, po; format: ADME, organism-based; set-up: dose 50 mg/kg, route oral; conditions: in vivo, read-out: beta t1/2; in short: as §3
[10] = Elimination half life in Sprague-Dawley rat at 2 mg/kg, iv; format: ADME, organism-based; set-up: dose 2 mg/kg, route intravenous; conditions: in vivo, read-out: beta t1/2; in short: as §2
[11] = Elimination half life in BALB/c mouse at 50 mg/kg, po; format: ADME, organism-based; set-up: dose 50 mg/kg, route oral; conditions: in vivo, read-out: beta t1/2; in short: as §3
[12] = AUC in Sprague-Dawley rat at 50 mg/kg, po; format: ADME, organism-based; set-up: dose 50 mg/kg, route oral; conditions: plasma; in short: as §1
[13] = Oral bioavailability in Sprague-Dawley rat; format: ADME, organism-based; conditions: in vivo
In short: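 Female Sprague-Dawley rats, 10-12 weeks, three per group. Oral gavage at 50 mg/kg and jugular-catheter i.v. dose at 2 mg/kg, both in 3% EtOH-7% Tween 80-90% saline. Plasma taken over time, acetonitrile extraction with internal standard, LC/MS. Bioavailability computed as oral AUC/i.v. AUC.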

Rattus norvegicus [14] = assay: Plasma concentration in bile duct cannulated Sprague-Dawley rat at 35 mg/kg, po after 4 hrs; format: ADME, organism-based; set-up: dose 35 mg/kg, route oral; conditions: in vivo
In short: (§5)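 Male Sprague-Dawley rats, about 350 g, with jugular and bile-duct cannulae, allowed 1 week recovery; three per compound. Oral gavage 35 mg/kg in 3% EtOH-7% Tween 80-90% saline with 80 μCi/kg 14C tracer. Monitored 18 h. Plasma and blood-cell radioactivity measured by liquid scintillation counting and given as μg base equivalents/g.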

Blood [15] = assay: Drug level in bile duct cannulated Sprague-Dawley rat blood at 35 mg/kg, po after 18 hrs; format: ADME, organism-based; set-up: dose 35 mg/kg, route oral; conditions: in vivo
In short: (§6)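 Male Sprague-Dawley rats (~350 g), jugular vein and bile duct cannulated, 1 week recovery; three per compound dosed by oral gavage with 35 mg/kg in 3% EtOH-7% Tween 80-90% normal saline plus 80 μCi/kg 14C tracer. Plasma and blood cells sampled over 18 h; radioactivity by liquid scintillation, reported as mean μg base equivalents/g.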

Blood [16] = assay: Drug level in bile duct cannulated Sprague-Dawley rat blood at 35 mg/kg, po after 0.5 hrs; format: ADME, organism-based; set-up: dose 35 mg/kg, route oral; conditions: in vivo; in short: as §6
Blood [17] = assay: Drug level in bile duct cannulated Sprague-Dawley rat blood at 35 mg/kg, po after 2 hrs; format: ADME, organism-based; set-up: dose 35 mg/kg, route oral; conditions: in vivo; in short: as §6
Blood [18] = assay: Drug level in bile duct cannulated Sprague-Dawley rat blood at 35 mg/kg, po after 6 hrs; format: ADME, organism-based; set-up: dose 35 mg/kg, route oral; conditions: in vivo; in short: as §6
[19] = Drug metabolism in bile duct cannulated Sprague-Dawley rat assessed as radioactive drug recovery in carcass at 35 mg/kg, po after 18 hrs; format: ADME, organism-based; set-up: dose 35 mg/kg, route oral; conditions: in vivo
In short: (§7)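 Male bile-duct- and jugular-cannulated Sprague-Dawley rats (~350 g, three per compound) given 35 mg/kg 14C-labelled compound orally (80 μCi/kg) in 3% EtOH-7% Tween 80-90% saline. Urine, feces and bile collected for 18 h, cages washed with methanol-water, animals autopsied; radioactivity per matrix by liquid scintillation counting as mean % of dose.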

Rattus norvegicus [20] = assay: Plasma concentration in bile duct cannulated Sprague-Dawley rat at 35 mg/kg, po after 0.5 hrs; format: ADME, organism-based; set-up: dose 35 mg/kg, route oral; conditions: in vivo; in short: as §5
[21] = Drug metabolism in bile duct cannulated Sprague-Dawley rat assessed as radioactive drug recovery in bile at 35 mg/kg, po after 18 hrs; format: ADME, organism-based; set-up: dose 35 mg/kg, route oral; conditions: in vivo; in short: as §7
Rattus norvegicus [22] = assay: Toxicity in bile duct cannulated Sprague-Dawley rat assessed as incidence of adverse events at 35 mg/kg, po after 18 hrs; format: organism-based; set-up: dose 35 mg/kg, route oral; conditions: in vivo; in short: as §5
[23] = Drug metabolism in bile duct cannulated Sprague-Dawley rat assessed as radioactive drug recovery in urine at 35 mg/kg, po after 18 hrs; format: ADME, organism-based; set-up: dose 35 mg/kg, route oral; conditions: in vivo; in short: as §7
[24] = Drug metabolism in bile duct cannulated Sprague-Dawley rat assessed as radioactive drug recovery in gastrointestinal tract at 35 mg/kg, po after 18 hrs; format: ADME, organism-based; set-up: dose 35 mg/kg, route oral; conditions: in vivo; in short: as §7
Rattus norvegicus [25] = assay: Plasma concentration in bile duct cannulated Sprague-Dawley rat at 35 mg/kg, po after 3 hrs; format: ADME, organism-based; set-up: dose 35 mg/kg, route oral; conditions: in vivo; in short: as §5
Rattus norvegicus [26] = assay: Plasma concentration in bile duct cannulated Sprague-Dawley rat at 35 mg/kg, po after 1 hr; format: ADME, organism-based; set-up: dose 35 mg/kg, route oral; conditions: in vivo; in short: as §5
Blood [27] = assay: Drug level in bile duct cannulated Sprague-Dawley rat blood at 35 mg/kg, po after 3 hrs; format: ADME, organism-based; set-up: dose 35 mg/kg, route oral; conditions: in vivo; in short: as §6
Blood [28] = assay: Drug level in bile duct cannulated Sprague-Dawley rat blood at 35 mg/kg, po after 1 hr; format: ADME, organism-based; set-up: dose 35 mg/kg, route oral; conditions: in vivo; in short: as §6
Rattus norvegicus [29] = assay: Plasma concentration in bile duct cannulated Sprague-Dawley rat at 35 mg/kg, po after 2 hrs; format: ADME, organism-based; set-up: dose 35 mg/kg, route oral; conditions: in vivo; in short: as §5
Blood [30] = assay: Drug level in bile duct cannulated Sprague-Dawley rat blood at 35 mg/kg, po after 4 hrs; format: ADME, organism-based; set-up: dose 35 mg/kg, route oral; conditions: in vivo; in short: as §6
Rattus norvegicus [31] = assay: Drug metabolism in bile duct cannulated Sprague-Dawley rat assessed as radioactive drug recovery at 35 mg/kg, po after 18 hrs; format: ADME, organism-based; set-up: dose 35 mg/kg, route oral; conditions: in vivo; in short: as §7
Rattus norvegicus [32] = assay: Plasma concentration in bile duct cannulated Sprague-Dawley rat at 35 mg/kg, po after 18 hrs; conditions: in vivo
[33] = Drug metabolism in bile duct cannulated Sprague-Dawley rat assessed as radioactive drug recovery in feces at 35 mg/kg, po after 18 hrs; format: ADME, organism-based; set-up: dose 35 mg/kg, route oral; conditions: in vivo; in short: as §7
Rattus norvegicus [34] = assay: Plasma concentration in bile duct cannulated Sprague-Dawley rat at 35 mg/kg, po after 6 hrs; format: ADME, organism-based; set-up: dose 35 mg/kg, route oral; conditions: in vivo; in short: as §5

With `Cn1cncc1CN1CC(N(CC2CCN(C(=O)OC(C)(C)C)CC2)S(=O)(=O)c2ccccn2)Cc2cc(C#N)ccc21` (centres undefined) the AUC [1] was 11.8 µM·h, the AUC [2] was 0.967 µM·h and the IC50 [3] was 1.5 nM. The half-life [4] was 10 min, the Cmax [5] was 6.3 µM and the Papp A→B [6] was 15.5 ×10⁻⁶ cm/s. The EC50 (Plasmodium falciparum [7]) was 155 nM, the EC50 (Plasmodium falciparum [8]) was 180 nM and the half-life [9] was 151 min. For the same compound, the half-life [10] was 55 min, the half-life [11] was 54 min and the AUC [12] was 30.1 µM·h. The bioavailability [13] was 124%.
With `Cn1cncc1CN1CC(N(CC2CCN(C(=O)OC(C)(C)C)CC2)S(=O)(=O)c2ccccn2)Cc2cc([14C]#N)ccc21` (centres undefined) the Cp (Rattus norvegicus [14]) was 1.92 ug base equiv/g, the Drug uptake (Blood [15]) was 0.344 ug base equiv/g and the Drug uptake (Blood [16]) was 0.442 ug base equiv/g. For the same compound, the Drug uptake (Blood [17]) was 1.03 ug base equiv/g, the Drug uptake (Blood [18]) was 0.623 ug base equiv/g and the Drug uptake [19] was 9.7%. For the same compound, the Cp (Rattus norvegicus [20]) was 1.5 ug base equiv/g, the Drug uptake [21] was 26.2% and the Activity (Rattus norvegicus [22]) was “Non-toxic”. For the same compound, the Drug uptake [23] was 4.3%, the Drug uptake [24] was 18.2% and the Cp (Rattus norvegicus [25]) was 2.2 ug base equiv/g. The Cp (Rattus norvegicus [26]) was 2.01 ug base equiv/g, the Drug uptake (Blood [27]) was 0.821 ug base equiv/g and the Drug uptake (Blood [28]) was 0.909 ug base equiv/g. For the same compound, the Cp (Rattus norvegicus [29]) was 2.14 ug base equiv/g, the Drug uptake (Blood [30]) was 0.729 ug base equiv/g and the Drug uptake (Rattus norvegicus [31]) was 92.2%. For the same compound, the Cp (Rattus norvegicus [32]) was 0.34 ug base equiv/g, the Drug uptake [33] was 26.7% and the Cp (Rattus norvegicus [34]) was 1.23 ug base equiv/g.

Source: ChEMBL document CHEMBL1138529, “Efficacy, pharmacokinetics, and metabolism of tetrahydroquinoline inhibitors of Plasmodium falciparum protein farnesyltransferase” (Antimicrob Agents Chemother, 2007)
